From article PMC6605687 (The Journal of General Physiology, 2019)
Positions count from the first letter of the chain named.

Tests used:
Format in all cases: cell-based
rP2X2 Lys71Gln = molecular target: T1, rP2X2 Lys71Gln (Rattus norvegicus, UniProt P49653, K71Q); assay: Two-electrode voltage clamp, oocytes expressing rP2X2 Lys71Gln
T1 sequence (P49653 1-472 K71Q): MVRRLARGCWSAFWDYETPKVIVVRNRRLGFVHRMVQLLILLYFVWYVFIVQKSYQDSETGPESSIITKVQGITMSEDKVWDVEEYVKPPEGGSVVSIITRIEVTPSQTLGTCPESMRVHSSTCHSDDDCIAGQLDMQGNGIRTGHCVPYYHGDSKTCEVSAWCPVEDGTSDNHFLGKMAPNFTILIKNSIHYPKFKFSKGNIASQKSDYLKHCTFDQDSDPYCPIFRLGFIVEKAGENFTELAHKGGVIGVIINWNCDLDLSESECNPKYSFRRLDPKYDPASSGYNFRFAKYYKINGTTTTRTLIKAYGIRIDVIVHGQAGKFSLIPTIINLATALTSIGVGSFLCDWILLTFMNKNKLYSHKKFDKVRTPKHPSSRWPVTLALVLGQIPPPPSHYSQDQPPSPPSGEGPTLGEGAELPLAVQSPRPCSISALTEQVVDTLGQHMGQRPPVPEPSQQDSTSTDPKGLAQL
In short: (§1)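 Mutations were made by site-directed mutagenesis. Xenopus oocytes were injected with rP2X2 mRNA and incubated in L-15 at 18°C. Two-electrode voltage clamp was done 1–2 days later at −40 mV under ND96 perfusion (pH 7.4). ATP concentration-response currents were normalised and fitted to a one-component Hill equation for EC50 and Hill coefficient. Results are mean ± SEM, tested by one-way ANOVA with Dunnett's test against WT.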

rP2X2 Lys308Arg = molecular target: T2, rP2X2 Lys308Arg (Rattus norvegicus, UniProt P49653, K308R); assay: Two-electrode voltage clamp, oocytes expressing rP2X2 Lys308Arg
T2 sequence (P49653 1-472 K308R): T1 sequence (P49653 1-472 K71Q) with Q71K, K308R
In short: as §1

rP2X2 Lys308Gln = molecular target: T3, rP2X2 Lys308Gln (Rattus norvegicus, UniProt P49653, K308Q); assay: Two-electrode voltage clamp, oocytes expressing rP2X2 Lys308Gln
T3 sequence (P49653 1-472 K308Q): T1 sequence (P49653 1-472 K71Q) with Q71K, K308Q
In short: as §1

rP2X2 Arg290Lys = molecular target: T4, rP2X2 Arg290Lys (Rattus norvegicus, UniProt P49653, R290K); assay: Two-electrode voltage clamp, oocytes expressing rP2X2 Arg290Lys
T4 sequence (P49653 1-472 R290K): T1 sequence (P49653 1-472 K71Q) with Q71K, R290K
In short: as §1

rP2X2 Ile185Val = molecular target: T5, rP2X2 Ile185Val (Rattus norvegicus, UniProt P49653, I185V); assay: Two-electrode voltage clamp, oocytes expressing rP2X2 Ile185Val
T5 sequence (P49653 1-472 I185V): T1 sequence (P49653 1-472 K71Q) with Q71K, I185V
In short: as §1

## Nc1ncnc2c1ncn2[C@@H]1O[C@H](COP(=O)(O)OP(=O)(O)OP(=O)(O)O)[C@@H](O)[C@H]1O [ATP, Adenosine 5′-triphosphate]
rP2X2 Lys71Gln
  EC50: 6.3 mM
rP2X2 Lys308Arg
  EC50: 6 mM
rP2X2 Lys308Gln
  EC50: 5.8 mM
rP2X2 Arg290Lys
  EC50: 0.46 ± 0.06 mM
rP2X2 Ile185Val
  EC50: 0.023 ± 0.003 mM
